Measurements published in ChEMBL document CHEMBL5346886 (Eur J Med Chem, 2023).
In brackets after ≈: the same amount, converted by molar mass. Activity calls are given as the source filed them. The calls are words filed in the database; no cut-off is given here.

Key:
[1] = Drug distribution in BALB/c mouse kidney assessed as hydrolyzed ibuprofen metabolite at 200 mg/kg, po administered as single dose and measured after 1 hrs by LC-MS/MS analysis; assay type: ADME, organism-based; conditions: in vivo
Murine hepatitis virus [2] = test: Antiviral activity against murine hepatitis virus-A59 infected in BALB/c mouse assessed as reduction in IL-1beta production in liver at 10 to 100 mg/kg, po administered once daily one hour post infection and measured after 3 days by ELISA analysis; assay type: functional, organism-based; conditions: dose 10-100 mg/kg, time 3.0 day
Procedure, shortened: (§1)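 MHV-A59 was inoculated intranasally into male BALB/c mice (30 μL, TCID50 = 10−7.125/100 μL), with oral dosing once daily from 1 hpi for four days. At 3 dpi, 0.1 g lung or liver from 4 mice per group was homogenized in 0.9 mL water at 4 °C and centrifuged. Supernatant IFN-β was read by ELISA; TNF-α, IFN-γ, IL-1β, IL-6 and CXCL10 by multi-analyte kit, with OD 450 nm against standards.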

Murine hepatitis virus [3] = test: Antiviral activity against murine hepatitis virus-A59 infected in BALB/c mouse assessed as reduction in IFN-gamma production in lungs at 200 mg/kg, po administered once daily one hour post infection and measured after 3 days by ELISA analysis; assay type: functional, organism-based; conditions: time 3.0 day; procedure, shortened: as §1
Murine hepatitis virus [4] = test: Antiviral activity against murine hepatitis virus-A59 infected in BALB/c mouse assessed as reduction in TNF-alpha production in liver at 10 to 100 mg/kg, po administered once daily one hour post infection and measured after 3 days by ELISA analysis; assay type: functional, organism-based; conditions: dose 10-100 mg/kg, time 3.0 day; procedure, shortened: as §1
[5] = Drug distribution in BALB/c mouse liver assessed as hydrolyzed ibuprofen metabolite at 200 mg/kg, po administered as single dose and measured after 1 hrs by LC-MS/MS analysis; assay type: ADME, organism-based; conditions: in vivo
Murine hepatitis virus [6] = test: Antiviral activity against murine hepatitis virus-A59 infected in BALB/c mouse assessed as reduction in TNF-alpha production in lungs at 200 mg/kg, po administered once daily one hour post infection and measured after 3 days by ELISA analysis; assay type: functional, organism-based; conditions: time 3.0 day; procedure, shortened: as §1
Canine coronavirus = test: Antiviral activity against Canine coronavirus infected in CRFK cells assessed as reduction in viral copy pre-infected with cells for 1 hrs followed by compound addition and measured after 48 hrs by RT-qPCR analysis; assay type: functional, organism-based; conditions: Alphacoronavirus 1, CRFK
Procedure, shortened: (§2)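 CRFK cells (CCoV, FIPV) or ST cells (TGEV) were grown in DMEM with 10% FBS at 37 °C, 5% CO2. At 80% confluence they were washed in serum-free medium and infected at MOI 0.01 for 1 h at 37 °C. Compounds were then added at 0.1–100 μmol/L, with DMSO as blank. After 48 h, cells and supernatants were analysed by qRT-PCR. Inhibition came from viral copy number, and EC50 from curve fitting.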

[7] = Drug metabolism in Sprague-Dawley rat assessed as hydrolysis-mediated ibuprofen metabolite formation at 25 mg/kg, po administered as single dose and measured after 24 hrs by LC-MS/MS analysis; assay type: ADME, organism-based; conditions: in vivo
Procedure, shortened: (§3)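 Male SD rats (n = 3), fasted 12 h, dosed intragastrically; jugular vein blood into EDTA-K2 tubes at 0.25, 0.5, 1, 2, 3, 4, 6, 8 and 24 h; plasma protein-precipitated with acetonitrile, filtered, analytes measured by LC/MS/MS; noncompartmental PK analysis; mean ± SD.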

Murine hepatitis virus [8] = test: Antiviral activity against murine hepatitis virus-A59 infected in BALB/c mouse assessed as inhibition of viral titer in liver at 10 to 200 mg/kg, po administered once daily one hour post infection and measured after 3 days by qRT-PCR analysis; assay type: functional, organism-based; conditions: dose 10-200 mg/kg, time 3.0 day
Procedure, shortened: (§4)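 SPF male BALB/c mice aged 3–4 weeks were put under isoflurane and inoculated intranasally with 30 μL MHV-A59 (TCID50 = 10−7.125/100 μL) in PBS. Oral dosing once daily in 15% Cremophor EL/82.5% PBS/2.5% DMSO started at 1 hpi and ran for four days; groups had 12 mice. At 3 dpi, 4 mice per group were killed and lung and liver M-gene copies measured by qRT-PCR.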

[9] = Drug metabolism in Sprague-Dawley rat assessed as hydrolysis-mediated GS-441524 metabolite formation at 25 mg/kg, po administered as single dose and measured after 24 hrs by LC-MS/MS analysis; assay type: ADME, organism-based; conditions: in vivo; procedure, shortened: as §3
[10] = Drug distribution in BALB/c mouse lung assessed as hydrolyzed GS-441524 metabolite at 200 mg/kg, po administered as single dose and measured after 1 hrs by LC-MS/MS analysis; assay type: ADME, organism-based; conditions: in vivo
[11] = Drug metabolism in Sprague-Dawley rat assessed as hydrolysis-mediated ibuprofen metabolite formation at 5 mg/kg, iv administered as single dose and measured after 24 hrs by LC-MS/MS analysis; assay type: ADME, organism-based; conditions: in vivo
Murine hepatitis virus [12] = test: Antiviral activity against murine hepatitis virus-A59 infected in BALB/c mouse assessed as alleviation of thickened alveolar septa in lungs at 200 mg/kg, po administered once daily one hour post infection and measured after 3 days by H&E staining based analysis; assay type: functional, organism-based; conditions: time 3.0 day
Procedure, shortened: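 In male BALB/c mice (3–4 weeks), MHV-A59 was given intranasally (30 μL, TCID50 = 10−7.125/100 μL). Oral dosing once daily in a Cremophor EL/PBS/DMSO vehicle began at 1 hpi and lasted four days. At 3 dpi, lungs and livers from 4 mice per group were fixed in zinc formalin and paraffin-embedded. Sections of about 4 μm were stained with H&E and examined at 200× and 400×.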

Murine hepatitis virus [13] = test: Antiviral activity against murine hepatitis virus-A59 infected in po dosed BALB/c mouse assessed as inhibition of viral replication in liver administered once daily one hour post infection and measured after 3 days by qRT-PCR analysis; assay type: functional, organism-based; conditions: dose 10-200 mg/kg, time 3.0 day; procedure, shortened: as §4
Murine hepatitis virus [14] = test: Antiviral activity against murine hepatitis virus-A59 infected in BALB/c mouse model of acute liver injury assessed as reduction in plasma ALT level at 10 to 200 mg/kg, po administered once daily one hour post infection and measured after 3 days; assay type: functional, organism-based; conditions: dose 10-200 mg/kg, time 3.0 day
Procedure, shortened: (§5)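 Male BALB/c mice were infected intranasally with MHV-A59 (30 μL, TCID50 = 10−7.125/100 μL) and dosed orally once daily from 1 hpi for four days in 15% Cremophor EL/82.5% PBS/2.5% DMSO. At 3 dpi, blood from 4 euthanized mice per group was left to clot at room temperature and centrifuged. Serum ALT and AST were measured on a clinical chemistry analyzer.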

[15] = test system: Feline infectious peritonitis virus; test: Antiviral activity against Feline infectious peritonitis virus infected in CRFK cells assessed as reduction in viral copy pre-infected with cells for 1 hrs followed by compound addition and measured after 48 hrs by RT-qPCR analysis; assay type: functional, organism-based; conditions: Alphacoronavirus 1, CRFK; procedure, shortened: as §2
Murine hepatitis virus [16] = test: Antiviral activity against murine hepatitis virus-A59 infected in po dosed BALB/c mouse assessed as inhibition of viral replication in lungs administered once daily one hour post infection and measured after 3 days by qRT-PCR analysis; assay type: functional, organism-based; conditions: dose 10-200 mg/kg, time 3.0 day; procedure, shortened: as §4
Murine hepatitis virus [17] = test: Antiviral activity against murine hepatitis virus-A59 infected in BALB/c mouse model of acute liver injury assessed as reduction in plasma AST level at 10 to 200 mg/kg, po administered once daily one hour post infection and measured after 3 days; assay type: functional, organism-based; conditions: dose 10-200 mg/kg, time 3.0 day; procedure, shortened: as §5
[18] = Solubility of the compound; assay type: physicochemical
[19] = test system: Transmissible gastroenteritis virus; test: Antiviral activity against Transmissible gastroenteritis virus infected in ST cells assessed as reduction in viral copy pre-infected with cells for 1 hrs followed by compound addition and measured after 48 hrs by RT-qPCR analysis; assay type: functional, organism-based; conditions: Alphacoronavirus 1, ST; procedure, shortened: as §2

**Q.** What does the source list for CC(C)Cc1ccc(C(C)C(=O)OC[C@H]2O[C@@](C#N)(c3ccc4c(N)ncnn34)[C@H](O)[C@@H]2O)cc1 (stereo not given in full)?
**A.** Drug uptake [1]: Active; Activity (Murine hepatitis virus [2]): Active; Activity (Murine hepatitis virus [3]): Active; Activity (Murine hepatitis virus [4]): Active; Drug uptake [5]: Active; Activity (Murine hepatitis virus [6]): Active; EC50 (Canine coronavirus): 1.41 µM; Drug metabolism [7]: Metabolite_Detected; Activity (Murine hepatitis virus [8]): Active; Drug metabolism [9]: Metabolite_Detected; Drug uptake [10]: Active; Drug metabolism [11]: Metabolite_Detected; Activity (Murine hepatitis virus [12]): Active; Activity (Murine hepatitis virus [13]): Dose-Dependent Effect; Activity (Murine hepatitis virus [14]): Active; EC50 [15]: 7.34 µM; Activity (Murine hepatitis virus [16]): Dose-Dependent Effect; Activity (Murine hepatitis virus [17]): Active; solubility [18]: 49.9 µM (≈ 23.9 µg/mL); EC50 [19]: 3.78 µM
